{"data": "Results collected from several papers", "PDPK1": "3-phosphoinositide-dependent protein kinase 1 (PDPK1, Homo sapiens, UniProt O15530)", "PRSS1": "Serine protease 1 (PRSS1, Homo sapiens, UniProt P07477)", "note": "Compare with care: the assays were run in different laboratories."}
{"Compound": "COC(=O)c1cc(N(C)C(=O)c2ccn3ncc(-c4ccc(C(=O)O)cc4)c3c2)ccc1Cl", "target": "PDPK1", "assay": "enzyme activity, inhibitor", "measurement": "IC50", "result": "> 30 µM"}
{"Compound": "O=C(O)[C@H]1/C(=C/CO)O[C@@H]2CC(=O)N21", "target": "Carbapenem-hydrolyzing beta-lactamase KPC (KPC-2, Klebsiella pneumoniae, UniProt Q9F663)", "assay": "enzyme activity, inhibitor, absorbance", "conditions": "pH 7, with preincubation", "measurement": "IC50", "result": "249 µM"}
{"Compound": "C=CCc1ccc(OC)cc1", "target": "OR8H1 (Homo sapiens, UniProt Q8NGG4)", "assay": "cAMP, agonist, luciferase", "measurement": "EC50", "result": "> 600 µM"}
{"Compound": "CCC(C(=O)Nc1cc(NC2CCOCC2)ccc1C)n1cc(Br)cc2nc(SCc3ccc(F)cc3)nc1-2 (centres unmarked)", "target": "PRSS1", "assay": "enzyme activity, inhibitor", "measurement": "IC50", "result": "> 100 µM"}
{"Compound": "CNC(=O)c1ccc(-c2cnn3ccc(C(=O)N(C)c4ccc(Cl)c(C(=O)O)c4)cc23)cc1", "target": "PDPK1", "assay": "enzyme activity, inhibitor", "measurement": "IC50", "result": "> 30 µM"}
{"Compound": "O=C(O)C(F)(F)C(F)(F)C(F)(F)C(F)(F)C(F)(F)C(F)(F)C(F)(F)F", "target": "Aldo-keto reductase family 1 member C1 (AKR1C1, Homo sapiens, UniProt Q04828)", "assay": "enzyme activity, inhibitor", "measurement": "IC50", "result": "≥ 50 µM"}
{"Compound": "CCC(C(=O)Nc1cc(NC2CCNC2)ccc1C)n1cc(Br)cc2nc(SCc3ccc(F)cc3)nc1-2 (centres unmarked)", "target": "PRSS1", "assay": "enzyme activity, inhibitor", "measurement": "IC50", "result": "> 100 µM"}
{"Compound": "CC[C@H](C)[C@H](NC(=O)[C@H](CO)NC(=O)CNC(=O)[C@@H](NC(=O)[C@@H](NC(=O)[C@@H](NC(=O)CN)[C@@H](C)O)C(C)C)[C@@H](C)O)C(=O)N[C@@H](CC(C)C)C(=O)N[C@H](C(=O)N1CCC[C@H]1C(=O)N[C@H](C(=O)N[C@@H](CC(=O)O)C(=O)N[C@@H](Cc1ccc(O)cc1)C(=O)NCC(=O)N[C@H]1CSSC[C@@H](C(=O)N[C@@H](CO)C(=O)N[C@H](C(=O)N[C@@H](C)C(=O)N[C@@H](CCSC)C(=O)N[C@@H](Cc2ccc(O)cc2)C(=O)NCC(=O)NCC(=O)N[C@H](C(=O)N[C@H](C(=O)N[C@@H](CC(=O)O)C(=O)N2CCC[C@H]2C(=O)N[C@H](C(=O)N[C@@H](CCCNC(=N)N)C(=O)N[C@@H](Cc2ccccc2)C(=O)N2CCC[C@H]2C(=O)N[C@@H](CC(N)=O)C(=O)N[C@@H](C)C(=O)N[C@@H](Cc2c[nH]c3ccccc23)C(=O)N[C@@H](CCCNC(=N)N)C(=O)N[C@@H](CCC(=O)O)C(=O)N[C@@H](CC(C)C)C(=O)O)[C@@H](C)CC)[C@@H](C)CC)C(C)C)C(C)C)NC(=O)[C@H](CC(C)C)NC(=O)[C@H](Cc2ccccc2)NC(=O)[C@@H]2CCCN2C(=O)[C@H](CC(N)=O)NC(=O)[C@H](Cc2ccccc2)NC1=O)[C@@H](C)CC)[C@@H](C)O", "target": "Chymotrypsinogen A (Bos taurus, UniProt P00766)", "assay": "enzyme activity, inhibitor, fluorescence", "measurement": "IC50", "result": "> 100 µM"}
